# In ChEMBL document CHEMBL4842315, “Discovery and mechanism of action studies of 4,6-diphenylpyrimidine-2-carbohydrazides as utrophin modulators for the treatment of Duchenne muscular dystrophy” (Eur J Med Chem, 2021):
# Activity calls are given as the source filed them. No cut-off for these calls is given here.
# System: not listed separately
# Assay: Upregulation of utrophin gene expression in mouse myoblasts expressing LUmdx and firefly luciferase assessed as activation of utrophin promoter by cell-based reporter assay
# Type: functional, tissue-based, Myoblast
# Settings: Mus musculus, Myoblast; read-out: EC50
# Procedure, shortened: (§1)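 Immortalised myoblasts derived from the LUmdx mouse carry a utrophin promoter–firefly luciferase reporter, and promoter activation is read as luciferase signal. During screening, hits were counterscreened for firefly luciferase assay interference.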
row,EC50 [µM],SMILES
1,8.95,COCCOc1ccc(-c2cc(-c3ccccc3)nc(C(=O)NN)n2)cc1
2,4.54,CCCc1ccc(-c2cc(-c3ccccc3)nc(C(=O)NN)n2)cc1
3,8.98,NNC(=O)c1nc(-c2ccccc2)nc(-c2ccccc2)n1
4,20.5,NNC(=O)c1nc(-c2ccccc2)cc(-c2ccccc2)n1
5,2.28,COc1ccc(-c2cc(-c3ccccc3)nc(C(=O)NN)n2)cc1
6,5.62,CCCOc1ccc(-c2cc(-c3ccccc3)nc(C(=O)NN)n2)cc1
7,1.57,NNC(=O)c1nc(-c2ccccc2)cc(-c2ccc(O)cc2)n1
8,2.71,CCOc1ccc(-c2cc(-c3ccccc3)nc(C(=O)NN)n2)cc1
9,4.65,COCc1ccc(-c2cc(-c3ccccc3)nc(C(=O)NN)n2)cc1
10,1.9,NNC(=O)c1nc(-c2ccccc2)cc(-c2ccc(CO)cc2)n1

# More lines, now with the values behind:
row,SMILES,EC50 [µM]
1,NNC(=O)c1nc(-c2ccc(C(F)(F)F)cc2)cc(-c2ccc(C(F)(F)F)cc2)n1,> 10
2,NNC(=O)c1nc(-c2ccc(F)cc2)cc(-c2ccc(F)cc2)n1,12.8
3,C#CCOCCOc1ccc(-c2cc(-c3ccccc3)nc(C(=O)NN)n2)cc1,14.9
4,COc1ccc(-c2cc(-c3ccc(OC)cc3)nc(C(=O)NN)n2)cc1,7.14
5,NNC(=O)c1nc(-c2ccccc2F)cc(-c2ccccc2F)n1,11
6,NNC(=O)c1nc(-c2ccccc2)cc(-c2ccc(C3(C(F)(F)F)N=N3)cc2)n1,7.22
7,NNC(=O)c1nc(-c2cccc(F)c2)cc(-c2cccc(F)c2)n1,> 10
8,COc1cccc(-c2cc(-c3cccc(OC)c3)nc(C(=O)NN)n2)c1,9.22
9,CC(=O)NCCOCCOc1ccc(-c2cc(-c3ccccc3)nc(C(=O)NN)n2)cc1,12.7
10,C#CCOCCOc1ccc(-c2cc(-c3ccc(C4(C(F)(F)F)N=N4)cc3)nc(C(=O)NN)n2)cc1,20

# Same assay, conditions: myoblast
row,EC50,SMILES
1,Not Active,NNc1nc(-c2ccccc2)cc(-c2ccccc2)n1
2,Not Active,NNC(=O)c1nc(-c2ccccc2)cc(-c2ccc(Oc3ccccc3)cc2)n1
3,Not Active,NNC(=O)Cc1nc(-c2ccccc2)cc(-c2ccccc2)n1
4,Not Active,Cc1c(-c2ccccc2)nc(C(=O)NN)nc1-c1ccccc1
5,Not Active,NNC(=O)c1cc(-c2ccccc2)nc(-c2ccccc2)n1
6,Not Active,NNC(=O)c1nc(Oc2ccccc2)cc(-c2ccccc2)n1
7,Not Active,NNC(=O)c1cnc(-c2ccccc2)cc1-c1ccccc1
8,Not Active,NNC(=O)c1cc(-c2ccccc2)cc(-c2ccccc2)n1
9,Not Active,N/N=C/c1nc(-c2ccccc2)cc(-c2ccccc2)n1
10,Not Active,CCCCOc1ccc(-c2cc(-c3ccccc3)nc(C(=O)NN)n2)cc1
11,Not Active,NNC(=O)c1nc(-c2ccccc2)cc(-c2ccc(OCCOCc3ccccc3)cc2)n1
12,Not Active,NC(=O)c1nc(-c2ccccc2)cc(-c2ccccc2)n1
13,Not Active,O=C(NO)c1nc(-c2ccccc2)cc(-c2ccccc2)n1
14,Not Active,COC(=O)c1nc(-c2ccccc2)cc(-c2ccccc2)n1
15,Not Active,O=C(O)c1nc(-c2ccccc2)cc(-c2ccccc2)n1

# More lines, now with the values behind:
row,SMILES,EC50
1,NNC(=O)c1ncccn1,Not Active
2,NNC(=O)c1nc(-c2cccc(C(F)(F)F)c2)cc(-c2cccc(C(F)(F)F)c2)n1,Not Active
3,COc1ccccc1-c1cc(-c2ccccc2OC)nc(C(=O)NN)n1,Not Active
4,NNC(=O)c1nc(-c2ccccc2C(F)(F)F)cc(-c2ccccc2C(F)(F)F)n1,Not Active
5,Cc1cc(C)nc(C(=O)NN)n1,Not Active
6,COc1cc(-c2ccccc2)nc(C(=O)NN)n1,Not Active
7,C#CCOCCOc1ccc(-c2nc(C(=O)NN)nc(-c3ccc(C4(C(F)(F)F)N=N4)cc3)c2C)cc1,Not Active
8,NNC(=O)c1nc(-c2ccccc2)cc(C2CCCCC2)n1,Not Active

# System: not listed separately
# Assay: Upregulation of utrophin gene expression in mouse myoblasts expressing LUmdx and firefly luciferase assessed as activation of utrophin promoter at 0.1 to 50 uM by cell-based reporter assay relative to control
# Type: functional, Myoblast
# Settings: dose 0.1-50 µM
# Procedure, shortened: as §1
row,SMILES,fold change (FC)
1,NNC(=O)c1nc(-c2ccccc2)cc(-c2ccccc2)n1,2

# System: not listed separately
# Assay: Apparent permeability of the compound across apical to basolateral side in human Caco-2 cells
# Type: ADME, cell-based
# Settings: read-out: permeability
row,Papp A→B [×10⁻⁶ cm/s],SMILES
1,30.7,NNC(=O)c1nc(-c2ccccc2)cc(-c2ccccc2)n1

# System: not listed separately
# Assay: Upregulation of utrophin gene expression in DMD disease mouse model myoblasts expressing H2K-mdx utrnA-firefly luciferase assessed as fold increase in utrophin mRNA at 3 uM by qRT-PCR analysis relative to control
# Type: functional, Myoblast
# Settings: not given
row,SMILES,fold change (FC)
1,CCS(=O)(=O)c1ccc2oc(-c3ccc4ccccc4c3)nc2c1 [EZUTROMID],1.7

# System: not listed separately
# Assay: Upregulation of utrophin gene expression in DMD disease mouse model myoblasts expressing H2K-mdx utrnA-firefly luciferase assessed as fold increase in utrophin mRNA at 30 uM by qRT-PCR analysis relative to control
# Type: functional, Myoblast
# Settings: not given
row,SMILES,fold change (FC)
1,NNC(=O)c1nc(-c2ccccc2)cc(-c2ccccc2)n1,1.6

# System: Myoblast
# Assay: Upregulation of utrophin gene expression in DMD disease mouse model myoblasts expressing H2K-mdx utrnA-firefly luciferase assessed as activation of utrophin promoter by cell-based reporter assay
# Type: functional, tissue-based
# Settings: not given
row,SMILES,Activity
1,NNC(=O)c1nc(-c2ccccc2)cc(-c2ccccc2)n1,inactive

# System: Myoblast
# Assay: Upregulation of AhR gene expression in DMD disease mouse model myoblasts expressing H2K-mdx utrnA-firefly luciferase assessed as fold increase in AhR mRNA at 30 uM by qRT-PCR analysis relative to control
# Settings: not given
row,fold change (FC),SMILES
1,inactive,CCS(=O)(=O)c1ccc2oc(-c3ccc4ccccc4c3)nc2c1 [EZUTROMID]
